In ChEMBL document CHEMBL1137181, “Synthesis and DP-IV inhibition of cyano-pyrazoline derivatives as potent anti-diabetic agents” (Bioorg Med Chem Lett, 2004):

What was measured:
[1] = molecular target: Dipeptidyl peptidase 4 (Rattus norvegicus, UniProt P14740); assay: Inhibitory concentration against rat dipeptidyl peptidase IV
Method in brief: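 Rat plasma (20 µL) as enzyme source, incubated 1 h at room temperature, pH 7.8, with Ala-Pro-AFC (40 µM) ± inhibitor dissolved in DMSO (5% final in assay). Released AFC read by fluorescence (ex 360 nm, em 485 nm). IC50 obtained by curve analysis.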

[2] = molecular target: Dipeptidyl peptidase 4 (Sus scrofa, UniProt P22411); assay: Inhibitory concentration against dipeptidyl peptidase IV of porcine kidney; format: functional, tissue-based
Method in brief: (§1)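 DP-IV activity from Caco-2 cells or porcine kidney, measured as AFC fluorescence (ex 360 nm, em 485 nm) liberated from Ala-Pro-AFC with or without inhibitor. Compounds in DMSO, 5% in assay mixture. IC50 obtained by curve analysis.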

[3] = molecular target: Dipeptidyl peptidase 4 (Mus musculus) (UniProt P28843); assay: Effective dose for inhibition of dipeptidyl peptidase IV in mice after 1 hr subcutaneous administration; format: functional, organism-based
[4] = molecular target: Dipeptidyl peptidase 4 (Homo sapiens, UniProt P27487); assay: Inhibitory concentration against dipeptidyl peptidase IV in Caco-2 cell assay; format: functional, cell-based; method in brief: as §1
Chain of Dipeptidyl peptidase 4 (Homo sapiens, UniProt P27487) (P27487 whole entry): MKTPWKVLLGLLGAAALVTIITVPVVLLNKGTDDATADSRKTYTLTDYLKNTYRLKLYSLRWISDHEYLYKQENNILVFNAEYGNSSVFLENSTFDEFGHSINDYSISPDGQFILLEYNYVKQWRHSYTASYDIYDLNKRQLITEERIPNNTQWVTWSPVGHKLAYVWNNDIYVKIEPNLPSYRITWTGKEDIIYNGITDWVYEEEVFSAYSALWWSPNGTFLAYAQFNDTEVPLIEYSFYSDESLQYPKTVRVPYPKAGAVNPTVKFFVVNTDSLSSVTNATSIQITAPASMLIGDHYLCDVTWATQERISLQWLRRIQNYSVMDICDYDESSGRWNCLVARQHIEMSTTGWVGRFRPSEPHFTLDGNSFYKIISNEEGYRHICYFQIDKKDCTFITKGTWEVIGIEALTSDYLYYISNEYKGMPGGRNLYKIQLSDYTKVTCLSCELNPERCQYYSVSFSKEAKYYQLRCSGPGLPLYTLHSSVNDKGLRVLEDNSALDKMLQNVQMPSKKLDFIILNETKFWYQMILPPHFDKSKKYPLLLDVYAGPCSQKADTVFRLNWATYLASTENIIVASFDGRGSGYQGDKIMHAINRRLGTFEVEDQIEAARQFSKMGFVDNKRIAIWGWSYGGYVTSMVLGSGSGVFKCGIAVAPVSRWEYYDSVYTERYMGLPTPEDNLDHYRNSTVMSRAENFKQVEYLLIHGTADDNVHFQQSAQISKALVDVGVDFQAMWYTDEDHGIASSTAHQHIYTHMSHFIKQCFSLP

Chain of Dipeptidyl peptidase 4 (Sus scrofa, UniProt P22411) (P22411 whole entry): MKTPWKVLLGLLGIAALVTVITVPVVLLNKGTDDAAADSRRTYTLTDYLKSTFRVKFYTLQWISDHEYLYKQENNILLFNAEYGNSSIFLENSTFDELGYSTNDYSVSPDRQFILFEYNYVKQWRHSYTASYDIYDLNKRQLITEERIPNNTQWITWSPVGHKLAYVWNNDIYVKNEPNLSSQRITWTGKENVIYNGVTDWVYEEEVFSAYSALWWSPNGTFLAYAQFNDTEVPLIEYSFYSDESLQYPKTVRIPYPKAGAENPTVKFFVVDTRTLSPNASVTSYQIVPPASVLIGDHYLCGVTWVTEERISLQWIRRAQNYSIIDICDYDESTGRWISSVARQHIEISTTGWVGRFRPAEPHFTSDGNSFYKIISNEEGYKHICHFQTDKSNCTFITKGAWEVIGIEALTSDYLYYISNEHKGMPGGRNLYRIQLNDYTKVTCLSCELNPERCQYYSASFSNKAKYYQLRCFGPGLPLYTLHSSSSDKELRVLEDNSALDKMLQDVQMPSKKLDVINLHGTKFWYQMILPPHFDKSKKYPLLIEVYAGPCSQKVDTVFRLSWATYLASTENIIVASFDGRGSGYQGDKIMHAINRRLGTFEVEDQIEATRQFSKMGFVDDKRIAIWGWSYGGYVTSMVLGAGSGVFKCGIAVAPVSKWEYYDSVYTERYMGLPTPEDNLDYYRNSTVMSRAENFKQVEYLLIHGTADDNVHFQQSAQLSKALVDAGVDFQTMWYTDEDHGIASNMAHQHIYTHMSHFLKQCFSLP
Chain of Dipeptidyl peptidase 4 (Rattus norvegicus, UniProt P14740) (P14740 whole entry): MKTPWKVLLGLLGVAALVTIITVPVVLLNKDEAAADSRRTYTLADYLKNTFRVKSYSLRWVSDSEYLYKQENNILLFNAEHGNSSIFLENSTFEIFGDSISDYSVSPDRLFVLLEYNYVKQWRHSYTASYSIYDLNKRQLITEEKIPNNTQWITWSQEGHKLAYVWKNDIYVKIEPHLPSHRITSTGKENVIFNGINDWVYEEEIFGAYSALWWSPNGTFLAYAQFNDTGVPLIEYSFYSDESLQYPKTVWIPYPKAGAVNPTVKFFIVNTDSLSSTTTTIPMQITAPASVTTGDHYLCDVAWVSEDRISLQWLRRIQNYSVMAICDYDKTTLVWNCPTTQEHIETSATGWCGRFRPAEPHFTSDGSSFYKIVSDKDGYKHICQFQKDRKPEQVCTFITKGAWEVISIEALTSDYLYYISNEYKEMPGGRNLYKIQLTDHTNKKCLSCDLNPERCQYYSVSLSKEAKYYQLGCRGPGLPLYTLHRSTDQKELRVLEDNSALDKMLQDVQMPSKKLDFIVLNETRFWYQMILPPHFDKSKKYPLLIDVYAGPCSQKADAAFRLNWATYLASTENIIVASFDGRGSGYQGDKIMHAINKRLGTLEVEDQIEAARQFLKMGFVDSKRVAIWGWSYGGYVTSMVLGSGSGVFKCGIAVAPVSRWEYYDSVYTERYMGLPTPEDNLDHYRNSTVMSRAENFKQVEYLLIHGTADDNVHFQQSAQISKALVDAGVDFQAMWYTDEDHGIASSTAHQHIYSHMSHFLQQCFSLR
Chain of Dipeptidyl peptidase 4 (Mus musculus) (P28843 whole entry, looked up): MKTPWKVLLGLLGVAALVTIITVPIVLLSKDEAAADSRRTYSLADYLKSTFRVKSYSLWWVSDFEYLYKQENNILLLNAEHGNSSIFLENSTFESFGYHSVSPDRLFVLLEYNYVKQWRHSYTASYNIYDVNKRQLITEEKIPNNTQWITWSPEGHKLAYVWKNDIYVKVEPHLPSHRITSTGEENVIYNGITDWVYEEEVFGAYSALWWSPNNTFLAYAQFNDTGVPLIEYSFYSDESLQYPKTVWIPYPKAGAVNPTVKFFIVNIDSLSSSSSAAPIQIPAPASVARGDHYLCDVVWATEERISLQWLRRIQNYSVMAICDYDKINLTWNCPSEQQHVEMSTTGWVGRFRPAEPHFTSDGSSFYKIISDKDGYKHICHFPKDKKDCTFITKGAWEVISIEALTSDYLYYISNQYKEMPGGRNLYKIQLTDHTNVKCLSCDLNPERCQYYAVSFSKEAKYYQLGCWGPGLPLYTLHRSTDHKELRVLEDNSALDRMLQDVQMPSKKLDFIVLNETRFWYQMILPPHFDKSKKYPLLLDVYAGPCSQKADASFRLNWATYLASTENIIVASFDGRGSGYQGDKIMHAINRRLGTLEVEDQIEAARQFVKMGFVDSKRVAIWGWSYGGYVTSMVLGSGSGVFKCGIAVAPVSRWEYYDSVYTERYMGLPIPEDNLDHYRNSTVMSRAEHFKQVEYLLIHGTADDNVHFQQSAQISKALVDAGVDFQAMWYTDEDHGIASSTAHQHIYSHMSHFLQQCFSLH

| Structure (SMILES) | IC50 [1] | other results |
| --- | --- | --- |
| N#CC1CC=NN1C(=O)CNC1CC2CCC1C2 (stereo not drawn) | 2.1 µM | – |
| CC(C)(C)NCC(=O)N1N=CCC1C#N (stereo in doubt; 5a) | 24.4 µM | – |
| N#CC1CC=NN1C(=O)CNC1CCCCC1 (stereo in doubt; 5c) | 2.8 µM | – |
| N#CC1CC=NN1C(=O)CNC12CC3CC(CC(O)(C3)C1)C2 (stereo not drawn) | 6.4 µM | – |
| N#CC1CC=NN1C(=O)CNC1CCC(NC(=O)c2ccccc2)CC1 (stereo not drawn) | 4.4 µM | – |
| N#CC1CC=NN1C(=O)[C@H](CCCCN)NC(=O)OCc1ccccc1 (stereo partly drawn) | 0.66 µM | – |
| N#CC1CC=NN1C(=O)CNC1CCCCCCC1 (stereo not drawn) | 2.6 µM | – |
| CC(C)C[C@H](N)C(=O)N1N=CCC1C#N (stereo partly drawn) | 4.3 µM | – |
| N#Cc1ccc(NCCNCC(=O)N2N=CC[C@@H]2C#N)nc1 | 5.2 µM | IC50 [2]: 6.82 µM |
| CC(C)[C@@H](N)C(=O)N1N=CCC1C#N (stereo partly drawn) | 1.9 µM | – |
| N#CC1CC=NN1C(=O)CNC1C2CC3CC(C2)CC1C3 (stereo not drawn) | 3.2 µM | – |
| N#CC1CC=NN1C(=O)CNC1CCCCC1 (stereo in doubt; 1g) | 2.3 µM | – |
| N#CC1CC=NN1C(=O)CNC12CC3CC(CC(C3)C1)C2 (stereo not drawn) | 1.5 µM | – |
| N#Cc1ccc(NCCNCC(=O)N2N=CCC2C#N)nc1 (stereo not drawn) | 0.8 µM | IC50 [2]: 0.96 µM; ED50 [3]: 4.1 mg/kg |
| N#CC1CC=NN1C(=O)CNCCNc1ccc([N+](=O)[O-])cn1 (stereo not drawn) | 1.2 µM | – |
| CCC(C)[C@@H](N)C(=O)N1N=CCC1C#N (stereo partly drawn) | 0.22 µM | IC50 [4]: 0.13 µM; IC50 [2]: 0.08 µM; ED50 [3]: 16.1 mg/kg |
| N#Cc1ccc(NCCNCC(=O)N2NCC[C@H]2C#N)nc1 | 0.06 µM | – |
| N#CC1CC=NN1C(=O)CNC1CCCC1 (stereo not drawn) | 1.3 µM | – |
| N#CC1CC=NN1C(=O)CNC1CCC(Nc2ccc([N+](=O)[O-])cn2)CC1 (stereo not drawn) | 1.2 µM | – |
| N#Cc1ccc(NCCNCC(=O)N2N=CC[C@H]2C#N)nc1 | 0.36 µM | IC50 [2]: 0.44 µM |
| C[C@@H](N)C(=O)N1N=CCC1C#N (stereo partly drawn) | 1.2 µM | – |
